According to the EternaBench riboswitch data:

System: MS2 coat protein
Experiment: apparent Kd, MS2 coat protein; higher = weaker binding; RNA-MaP array; FMN 200 µM where present
How it was run: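 The apparent Kd is reported as the median of filtered per-cluster binding-curve fits. To get these curves, designs transcribed by stalled E. coli RNA polymerase on Illumina sequencing-chip clusters were titrated with SNAP-549-labelled MS2 coat protein from 0.7 or 1.5 nM, doubling to 3 µM. Titrations were run without and then with constant ligand in 100 mM Tris-HCl pH 7.5, 80 mM KCl, 4 mM MgCl2, BSA, DTT, yeast tRNA and Tween-20, and green signal was normalised to red-channel RNA signal and control-cluster median Fmax.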

[1] = designed as: OFF switch for flavin mononucleotide, no ligand
[2] = ligand present: flavin mononucleotide, designed as: OFF switch for flavin mononucleotide
[3] = designed as: ON switch for flavin mononucleotide, no ligand
[4] = ligand present: flavin mononucleotide, designed as: ON switch for flavin mononucleotide

“CGUGCGUCGACAGGAUAUACAGAUUGGCUCCGGUACAUGAGGAUCACCCAUGUAGAAGGGUCACGCACGGUUAGUUCGUUAUUA” was tested. Which “apparent Kd” value [1] did it give?
Its value is 8.88 nM.

And the “apparent Kd” value [2]?
Its value is 40.9 nM.

How did the “apparent Kd” value [1] turn out when “GCUUGAGCAGGAUAUACAUGAGGAUCACCCAUGUUGAGCUUGAGGAUCUUCGAGUUCGGUAGAAGGGUUCGAGU” was run?
Its value is 22.1 nM.

What about the “apparent Kd” value [2] of the same sequence?
The value was 59.5 nM.

For “CCUUCAGCGAACGAUACGAAUGGACAUGAGGAUCACCCAUGUAGAAGGACAGGAGAAUAACGACUGUAGGAUAUACAUUUAGUG”, which “apparent Kd” value [1] is on record?
Its value is 22.3 nM.

What about the “apparent Kd” value [2] of the same sequence?
Its value is 28.6 nM.

Which results are given for “GGGUAGAUCCGAGGAUAUACAAUCCGGAAACGGUACAUGAGGAUCACCCAUGUAGAAGGCGGAUCUACAGGUACUAAAGUAGGG”?
apparent Kd [1]: 16 nM; apparent Kd [2]: 14.2 nM

How did the “apparent Kd” value [1] turn out when “CCUGUGUGAGGAUAUGUACUGCUCCUGUCCAACAGUGUAGAGCAGAAGGCACAUGAGGAUCACCCAUGUGAAAA” was run?
Its value is 26.2 nM.

And the “apparent Kd” value [2]?
The value was 23.1 nM.

For “CUCGUUAUGUUAGGAUAUGAUGCAUCCCGAUAAUCAGAAGGAACAUGAGGAUCACCCAUGUGACAUUUGGUGAAUACAAGCCAG”, which “apparent Kd” value [1] is on record?
The value was 6.79 nM.

And the “apparent Kd” value [2]?
Its value is 7.96 nM.

With “AAGGAACAUGAGGAUCACCCAUGUGAGGAUAUGUGAGAAGGAUUUGAGAAGGAGAGGGACAGAAGGCACUAGGA” as the sequence, how does the “apparent Kd” value [1] read?
The value was 46.9 nM.

What about the “apparent Kd” value [2] of the same sequence?
The value was 41.8 nM.

Which “apparent Kd” value [1] does the source give for “UGUCGGAGCAGAGGAUAUUACAUGAGGAUCACCCAUGUAUGAACCAAUAGCUGUAAACAGCAAUGUAAGAAGGCUGCUCCGACA” here?
The value was 12.7 nM.

What about the “apparent Kd” value [2] of the same sequence?
The value was 191 nM.

“GGGUUCAUCGGAGGAUAUCAUGUAAAUACAUGAGGAUCACCCAUGUCGAUGGAGACAUCGGAGAUUGAGAAGGCCGAUGUACCG” was tested. Which “apparent Kd” value [3] did it give?
The value was 186 nM.

And the “apparent Kd” value [4]?
Its value is 9.18 nM.

Which results are given for “UUUAUAUAGUAAGGAUAUGUAUUAAUUUUAUAGACAGAAGGUACUGACAUGAGGAUCACCCAUGUUUUAGUGUGGGCAUGUAGU”?
apparent Kd [1]: 358 nM; apparent Kd [2]: 549 nM

With “AUAAUUUUAUAUAUCAUUUUAAUCAGAAGGCAUAACAUGAGGAUCACCCAUGUAAAUUAUUGUUAUGAGGAUAUGAUUUGGUUA” as the sequence, how does the “apparent Kd” value [1] read?
Its value is 20.3 nM.

And the “apparent Kd” value [2]?
The value was 72.2 nM.

What does the source list for “UGGUAACAUGAGGAUCACCCAUGUCAGGAUAUCAGGAAGAGGAGAGGAGAGGAGAAGAUGAGAAGGGACUAUAU”?
apparent Kd [1]: 27.2 nM; apparent Kd [2]: 21.9 nM

What does the source list for “AAUUGACACGUAGGAUAUCGAUCUAUAUUAACUCGAGAAGGACGUACAUGAGGAUCACCCAUGUUUAAUGGAGUAGAUAAGUUG”?
apparent Kd [1]: 102 nM; apparent Kd [2]: 289 nM

For “CGAACUAAGUAGAAGGCUGUCUUAAAAUAGGACAGAGGAUAUACAUGAGGAUCACCCAUGUACUCCUUUAAUAAGUUCGAAAUA”, which “apparent Kd” value [1] is on record?
The value was 5.22 nM.

What about the “apparent Kd” value [2] of the same sequence?
The value was 6.13 nM.

With “UUUCCGCAAGGAUAUACGGGCUGUGCUUUUCAUUUCUUACAACAUGAGGAUCACCCAUGUAGAAGGUGCUUCUU” as the sequence, how does the “apparent Kd” value [1] read?
Its value is 208 nM.

And the “apparent Kd” value [2]?
Its value is 217 nM.

For “CGCUACGUUUCGUAGCAGUGUCAUCGAGAAGGCCCUGACAUGAGGAUCACCCAUGUUGUUACAUGGGAGGAUAUCGAUGAUACU”, which “apparent Kd” value [3] is on record?
The value was 13.4 nM.

And the “apparent Kd” value [4]?
The value was 5.25 nM.

How did the “apparent Kd” value [3] turn out when “GGAUCCAUCACAGGAUAUGCUGGACUUUGUCCAGCAGAAGGGUGAACAUGAGGAUCACCCAUGUAAAAGGAUCCUAUAUUUAAU” was run?
The value was 124 nM.

And the “apparent Kd” value [4]?
Its value is 24.9 nM.

How did the “apparent Kd” value [1] turn out when “GCAUCCAAUGUGAGGAUAUACCUCUGGAUACAUAGGUAGAAGGCACAUGAGGAUCACCCAUGUCCUAAGGAUGC” was run?
Its value is 130 nM.

And the “apparent Kd” value [2]?
The value was 149 nM.

“AGCUGUGGCAGAGGAUAUACUACUAUAAUCCAUUGCAAAUAGCGAUGGACAUGAGGAUCACCCAUGUAGAAGGCUGUCACAGCA” was tested. Which “apparent Kd” value [1] did it give?
The value was 45.6 nM.

And the “apparent Kd” value [2]?
The value was 176 nM.

For “GUAGCUAUUAUUAUACAUGAGGAUCACCCAUGUUACAUGUGUAAGGAUAUUGAAGUUUUUAUAAUCAAGAAGGUACUAUGCUAC”, which “apparent Kd” value [3] is on record?
The value was 16.8 nM.

And the “apparent Kd” value [4]?
The value was 9.2 nM.

Which “apparent Kd” value [3] does the source give for “UGUUGUAUUACAGGAUAUCUAGUAAUUUUAUUUAGAGAAGGGUAUUCACAUGAGGAUCACCCAUGUAUAUACGAGGAAGUUGUG” here?
The value was 37 nM.

What about the “apparent Kd” value [4] of the same sequence?
Its value is 39.7 nM.

What does the source list for “AGAUAGCGAAUAGUAAUAAAAGUACAGGAUAUGUUACAUGAGGAUCACCCAUGUAUUGGGUAAGAACAGAAGGGUACGCUAGAG”?
apparent Kd [1]: 144 nM; apparent Kd [2]: 123 nM

How did the “apparent Kd” value [1] turn out when “CUAUUACGAGGAUAUCGUCAGAGUCACAUGAGGAUCACCCAUGUAUCCCACGGACCGGAAUGAGAAGGCGUUCAUG” was run?
The value was 288 nM.

What about the “apparent Kd” value [2] of the same sequence?
The value was 769 nM.

Which results are given for “AAAAAGUCAGGAUAUACAUGAGGAUCACCCAUGUAAAAAAAAGGGAAAAAAAAAAAGGGUAGAAGGGACGAAAA”?
apparent Kd [1]: 37.8 nM; apparent Kd [2]: 33 nM

Which “apparent Kd” value [1] does the source give for “GGUGCGUAUGUGAGGAUAUGCUGGUCCUUGGAUCAGCAGAAGGCACAUGAGGAUCACCCAUGUGGUGUCGUUCC” here?
Its value is 397 nM.

And the “apparent Kd” value [2]?
The value was 29.3 nM.

Which results are given for “AGUCGGAGCAGAGGAUAUACAUGAGGAUCACCCAUGUAAUAUGAUCUAGCCUGGAAACAGGCAAUGUAGAAGGCUGCUCCGACA”?
apparent Kd [1]: 90.3 nM; apparent Kd [2]: 709 nM

For “CGAAGUCCGUAGAAGGGUGACAUGAGGAUCACCCAUGUGCGAGCGGAGGGAGUCAUCGGCUCGCCACAGGAUAUACGGAGCACG”, which “apparent Kd” value [3] is on record?
The value was 58.1 nM.

And the “apparent Kd” value [4]?
The value was 49.2 nM.
